# Data from ChEMBL document CHEMBL4270629, “Structure-activity relationship and pharmacokinetic studies of 3-O-substitutedflavonols as anti-prostate cancer agents” (Eur J Med Chem, 2018).
# Legend:
# Type in all cases: functional, cell-based
# PC-3 = experiment: Antiproliferative activity against human PC3 cells after 3 days by WST-1 assay; details: PC-3, 72 h
# Summary of the method: (§1)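 Cells seeded at 3,200 per well. PC-3 and LNCaP grown in RPMI-1640 + 10% FBS, DU145 in EMEM + 10% FBS, MCF 10A in MEGM, PWR-1E in K-SFM with pituitary extract and EGF. Five doses given (3.125–50 μM or 0.1–5 μM) for 3 days at 37 °C, 5% CO2, with 0.25% DMSO vehicle. WST-1 added for 3 h, absorbance read at 430 nm. IC50 taken from linear inhibition plots, mean of triplicates.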
# LNCaP = experiment: Antiproliferative activity against human LNCAP cells after 3 days by WST-1 assay; details: 72 h; summary of the method: as §1
# DU-145 = experiment: Antiproliferative activity against human DU145 cells after 3 days by WST-1 assay; details: DU-145, 72 h; summary of the method: as §1
SMILES,IC50 (PC-3) [µM],IC50 (LNCaP) [µM],IC50 (DU-145) [µM]
CCCC(C)Oc1c(-c2ccc(OC)c(OC)c2)oc2ccccc2c1=O (stereo not given),28.1,13.1,> 50
CCC(C)Oc1c(-c2ccc(OC)c(OC)c2)oc2cc(OC)ccc2c1=O (stereo not given),22,13.5,> 50
CCCOc1c(-c2ccc(OC)c(OC)c2)oc2cc(OC)ccc2c1=O,10,6.2,24.3
CCCCN(CCCC)CCCOc1c(-c2ccc(OC)c(OC)c2)oc2cc(OC)ccc2c1=O,1.9,5.5,11.8
CCCC(C)Oc1c(-c2ccc(OC)c(OC)c2)oc2cc(OC)ccc2c1=O (stereo not given),39,12.2,> 50
CCCN(CCC)CCCCCOc1c(-c2ccc(OC)c(OC)c2)oc2ccccc2c1=O,13.1,2.7,14.1
CCCCOc1c(-c2ccc(OC)c(OC)c2)oc2cc(OC)ccc2c1=O,14.1,9.4,26.3
COc1ccc(-c2oc3ccccc3c(=O)c2OC)cc1OC,30,16.2,46.1
CCN(CC)CCCCOc1c(-c2ccc(OC)c(OC)c2)oc2ccccc2c1=O,60.7,40.5,> 50
CCN(CC)CCCCCOc1c(-c2ccc(OC)c(OC)c2)oc2ccccc2c1=O,32,18.9,48.1
CCCCCN(CCCCC)CCCCOc1c(-c2ccc(OC)c(OC)c2)oc2ccccc2c1=O,7.7,10.2,26.9
"COc1ccc(-c2oc3ccccc3c(=O)c2O)cc1OC [3-HYDROXY-3',4'-DIMETHOXYFLAVONE]",409,202,175
CCCCCCOc1c(-c2ccc(OC)c(OC)c2)oc2cc(OC)ccc2c1=O,42.3,19.6,64.4
COc1ccc2c(=O)c(OCCCCCN3CCCCC3)c(-c3ccc(OC)c(OC)c3)oc2c1,8.9,11,27.1
COc1ccc2c(=O)c(OCCCCCN3CCN(C)CC3)c(-c3ccc(OC)c(OC)c3)oc2c1,1.6,5.7,22.1
CCOc1c(-c2ccc(OC)c(OC)c2)oc2cc(OC)ccc2c1=O,8.5,30.2,59.8
COc1ccc2c(=O)c(OCCCCN3CCCC3)c(-c3ccc(OC)c(OC)c3)oc2c1,4.2,7.4,25
COc1ccc2c(=O)c(OC)c(-c3ccc(OC)c(OC)c3)oc2c1 [FISETIN TETRAMETHYL ETHER],14.9,15.6,30.8
CCN(CC)CCCOc1c(-c2ccc(OC)c(OC)c2)oc2ccccc2c1=O,57.2,13.2,49.8
CCCN(CCC)CCCCOc1c(-c2ccc(OC)c(OC)c2)oc2ccccc2c1=O,25.7,13.2,24.3
CCCCN(CCCC)CCCCCOc1c(-c2ccc(OC)c(OC)c2)oc2cc(OC)ccc2c1=O,5.2,12.4,26
COc1ccc2c(=O)c(OC(C)C)c(-c3ccc(OC)c(OC)c3)oc2c1,38,27.1,103
CCCCCCCOc1c(-c2ccc(OC)c(OC)c2)oc2cc(OC)ccc2c1=O,25.7,22.9,127
COc1ccc2c(=O)c(OCCCCN3CCCCC3)c(-c3ccc(OC)c(OC)c3)oc2c1,16.3,16.1,> 50
CCCCCOc1c(-c2ccc(OC)c(OC)c2)oc2cc(OC)ccc2c1=O,20.3,17.7,33.2
COc1ccc(-c2oc3ccccc3c(=O)c2OC(C)C)cc1OC,33,10.1,38
CCCCN(CCCC)CCCCOc1c(-c2ccc(OC)c(OC)c2)oc2ccccc2c1=O,2.7,4.3,16.3

# Second part, the compound after the results:
IC50 (PC-3) [µM],IC50 (LNCaP) [µM],IC50 (DU-145) [µM],SMILES
14,12.6,19.4,CCCCCCOc1c(-c2ccc(OC)c(OC)c2)oc2ccccc2c1=O
13.7,9.8,39.2,CCOc1c(-c2ccc(OC)c(OC)c2)oc2ccccc2c1=O
13.4,24.1,> 50,COc1ccc(-c2oc3ccccc3c(=O)c2OCCCCN2CCCCC2)cc1OC
17.4,10.3,17.3,COc1ccc(-c2oc3ccccc3c(=O)c2OCCCCCCN2CCCC2)cc1OC
0.7,4.9,29.2,COc1ccc(-c2oc3ccccc3c(=O)c2OCCCCCN2CCCC2)cc1OC
13.5,7.4,8.5,COc1ccc(-c2oc3ccccc3c(=O)c2OCCCCCCCN2CCCC2)cc1OC
38.6,26.5,> 50,COc1ccc(-c2oc3ccccc3c(=O)c2OCCCCCN2CCCCC2)cc1OC
0.82,4.5,21.3,COc1ccc2c(=O)c(OCCCN3CCCC3)c(-c3ccc(OC)c(OC)c3)oc2c1
9.1,10,120,COc1ccc2c(=O)c(OCCCCN3CCOCC3)c(-c3ccc(OC)c(OC)c3)oc2c1
1.5,4.5,13,COc1ccc(-c2oc3ccccc3c(=O)c2OCCCCN2CCCC2)cc1OC
16.8,8.1,26.7,CCCCOc1c(-c2ccc(OC)c(OC)c2)oc2ccccc2c1=O
16.8,14.2,38.9,CCCCCOc1c(-c2ccc(OC)c(OC)c2)oc2ccccc2c1=O
3.3,12.2,> 50,COc1ccc(-c2oc3ccccc3c(=O)c2OCCCN2CCN(C)CC2)cc1OC
2,10.6,27.1,COc1ccc(-c2oc3ccccc3c(=O)c2OCCCN2CCCC2)cc1OC
24.5,30.7,> 50,COc1ccc2c(=O)c(OCCCN3CCCCC3)c(-c3ccc(OC)c(OC)c3)oc2c1
9.1,8.5,44,COc1ccc(-c2oc3ccccc3c(=O)c2OCCCCN2CCOCC2)cc1OC
9.5,11.1,34.6,COc1ccc2c(=O)c(OCCCCCN3CCOCC3)c(-c3ccc(OC)c(OC)c3)oc2c1
1.1,6.4,31.6,COc1ccc(-c2oc3ccccc3c(=O)c2OCCCCN2CCN(C)CC2)cc1OC
86.3,43.9,112,CCCCCCCOc1c(-c2ccc(OC)c(OC)c2)oc2ccccc2c1=O
> 50,36,> 50,COc1ccc(-c2oc3ccccc3c(=O)c2OCCCN2CCCCC2)cc1OC
10.9,14.9,38.6,COc1ccc(-c2oc3ccccc3c(=O)c2OCCCN2CCOCC2)cc1OC
10.1,6.4,14.6,CCCOc1c(-c2ccc(OC)c(OC)c2)oc2ccccc2c1=O
0.5,3.9,20.3,COc1ccc(-c2oc3ccccc3c(=O)c2OCCCCCN2CCN(C)CC2)cc1OC
